# Assay results taken from ChEMBL document CHEMBL1122299, “Potential cerebral perfusion agents: synthesis and evaluation of a radioiodinated vinylalkylbarbituric acid analogue” (J Med Chem, 1983).
# Assays:
# [1] = tested on: Rattus norvegicus; assay: Distribution of radioactivity in blood of rats at 1 day after an intravenous injection; Value expressed as mean % injected dose, Range- 0.03-0.03; format: ADME, organism-based; details: in vivo, 24 h
# Outline: (§1)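 Female Fischer 344 rats (10–12 wk, 170–200 g; food and water ad libitum) under ether received 7.95 μCi 125I-labeled agent (sp act ~155 mCi/mmol) in pH 7.4 phosphate buffer, filtered, via lateral tail vein. Four rats per time point (2 min–1 day). Killed by cervical fracture under ether; organs excised, saline-rinsed, blotted, weighed, gamma-counted; mean % injected dose/g with range.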
# [2] = tested on: Rattus norvegicus; assay: Distribution of radioactivity in blood of rats at 1 hr after an intravenous injection; Value expressed as mean % injected dose, Range-0.9-1.03; format: ADME, organism-based; details: in vivo; outline: as §1
# [3] = tested on: Rattus norvegicus; assay: Distribution of radioactivity in blood of rats at 2 mins after an intravenous injection; Value expressed as mean % injected dose, Range = 0.88-1.15; format: ADME, organism-based; details: in vivo; outline: as §1
# [4] = tested on: Rattus norvegicus; assay: Distribution of radioactivity in blood of rats at 2 hr after an intravenous injection; Value expressed as mean % injected dose, Range = 0.71-0.87; format: ADME, organism-based; details: in vivo; outline: as §1
# [5] = tested on: Rattus norvegicus; assay: Distribution of radioactivity in lung tissue of rats at 30 mins after an intravenous injection; Value expressed as mean % injected dose, Range- 0.65-0.87; format: ADME, organism-based; details: in vivo, 0.5 h; outline: as §1
# [6] = tested on: Rattus norvegicus; assay: Distribution of radioactivity in lung tissue of rats at 4 hr after an intravenous injection; Value expressed as mean % injected dose, Range- 0.28-0.31; format: ADME, organism-based; details: in vivo; outline: as §1
# [7] = tested on: Rattus norvegicus; assay: Distribution of radioactivity in lung tissue of rats at 5 mins after an intravenous injection; Value expressed as mean % injected dose, Range- 0.98-1.22; format: ADME, organism-based; details: in vivo; outline: as §1
# [8] = tested on: Rattus norvegicus; assay: Distribution of radioactivity in thyroid tissue of rats at 1 day after an intravenous injection; Value expressed as mean % injected dose, Range- 406-499; format: ADME, organism-based, Thyroid gland; details: in vivo, 24 h; outline: as §1
# [9] = tested on: Rattus norvegicus; assay: Distribution of radioactivity in thyroid tissue of rats at 2 mins after an intravenous injection; Value expressed as mean % injected dose, Range- 6.65-8.0.8; format: ADME, organism-based, Thyroid gland; details: in vivo; outline: as §1
# [10] = tested on: Rattus norvegicus; assay: Distribution of radioactivity in thyroid tissue of rats at 2 hr after an intravenous injection; Value expressed as mean % injected dose, Range- 92-159; format: ADME, organism-based, Thyroid gland; details: in vivo; outline: as §1
# [11] = tested on: Rattus norvegicus; assay: Distribution of radioactivity in thyroid tissue of rats at 30 mins after an intravenous injection; Value expressed as mean % injected dose, Range- 18.74-30.84; format: ADME, organism-based, Thyroid gland; details: in vivo, 0.5 h; outline: as §1
# [12] = tested on: Rattus norvegicus; assay: Distribution of radioactivity in thyroid tissue of rats at 4 hr after an intravenous injection; Value expressed as mean % injected dose, Range- 156-207; format: ADME, organism-based, Thyroid gland; details: in vivo; outline: as §1
# [13] = tested on: Rattus norvegicus; assay: Ratio between the distribution of radioactivity of brain to that of blood tissue of rats at 1 day after an intravenous administration; format: ADME, organism-based; details: 24 h
# Outline: (§2)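 Same rats (four per time point, 2 min–1 day) after a 7.95 μCi tail-vein dose of 125I-labeled agent in pH 7.4 phosphate buffer. Brain and blood were excised, weighed and gamma-counted as % injected dose/g. The ratio compares brain to blood radioactivity and is reported as a mean.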
# [14] = tested on: Rattus norvegicus; assay: Ratio between the distribution of radioactivity of brain to that of blood tissue of rats at 1 hr after an intravenous administration; format: ADME, organism-based; outline: as §2
# [15] = tested on: Rattus norvegicus; assay: Ratio between the distribution of radioactivity of brain to that of blood tissue of rats at 2 hr after an intravenous administration; format: ADME, organism-based; outline: as §2
# [16] = tested on: Rattus norvegicus; assay: Ratio between the distribution of radioactivity of brain to that of blood tissue of rats at 2 min after an intravenous administration; format: ADME, organism-based; outline: as §2
# [17] = tested on: Rattus norvegicus; assay: Ratio between the distribution of radioactivity of brain to that of blood tissue of rats at 30 min after an intravenous administration; format: ADME, organism-based; details: 0.5 h; outline: as §2
# [18] = tested on: Rattus norvegicus; assay: Ratio between the distribution of radioactivity of brain to that of blood tissue of rats at 4 hr after an intravenous administration; format: ADME, organism-based; outline: as §2
# [19] = tested on: Rattus norvegicus; assay: Ratio between the distribution of radioactivity of brain to that of blood tissue of rats at 5 min after an intravenous administration; format: ADME, organism-based; outline: as §2
# [20] = tested on: Rattus norvegicus; assay: Distribution of radioactivity in thyroid tissue of rats at 5 mins after an intravenous injection; Value expressed as mean % injected dose, Range- 6.19-7.22; format: ADME, organism-based, Thyroid gland; details: in vivo; outline: as §1
# [21] = tested on: Rattus norvegicus; assay: Distribution of radioactivity in heart tissue of rats at 4 hr after an intravenous injection; Value expressed as mean % injected dose, Range- 0.16-0.2; format: ADME, organism-based; details: in vivo; outline: as §1
# [22] = tested on: Rattus norvegicus; assay: Distribution of radioactivity in heart tissue of rats at 5 mins after an intravenous injection; Value expressed as mean % injected dose, Range- 1.13-1.29; format: ADME, organism-based; details: in vivo; outline: as §1
# [23] = tested on: Rattus norvegicus; assay: Distribution of radioactivity in liver tissue of rats at 1 day after an intravenous injection; Value expressed as mean % injected dose, Range- 0.02-0.02; format: ADME, organism-based; details: in vivo, 24 h; outline: as §1
# [24] = tested on: Rattus norvegicus; assay: Distribution of radioactivity in liver tissue of rats at 1 hr after an intravenous injection; Value expressed as mean % injected dose, Range- 0.71-0.93; format: ADME, organism-based; details: in vivo; outline: as §1
# [25] = tested on: Rattus norvegicus; assay: Distribution of radioactivity in liver tissue of rats at 2 mins after an intravenous injection; Value expressed as mean % injected dose, Range- 2.91-3.53; format: ADME, organism-based; details: in vivo; outline: as §1
# [26] = tested on: Rattus norvegicus; assay: Distribution of radioactivity in liver tissue of rats at 2 hr after an intravenous injection; Value expressed as mean % injected dose, Range- 0.42-0.62; format: ADME, organism-based; details: in vivo; outline: as §1
# [27] = tested on: Rattus norvegicus; assay: Distribution of radioactivity in liver tissue of rats at 30 mins after an intravenous injection; Value expressed as mean % injected dose, Range- 0.97-1.41; format: ADME, organism-based; details: in vivo, 0.5 h; outline: as §1
# [28] = tested on: Rattus norvegicus; assay: Distribution of radioactivity in liver tissue of rats at 4 hr after an intravenous injection; Value expressed as mean % injected dose, Range- 0.19-0.23; format: ADME, organism-based; details: in vivo; outline: as §1
# [29] = tested on: Rattus norvegicus; assay: Distribution of radioactivity in liver tissue of rats at 5 mins after an intravenous injection; Value expressed as mean % injected dose, Range- 2.49-2.82; format: ADME, organism-based; details: in vivo; outline: as §1
# [30] = tested on: Rattus norvegicus; assay: Distribution of radioactivity in lung tissue of rats at 1 day after an intravenous injection; Value expressed as mean % injected dose, Range- 0.02-0.03; format: ADME, organism-based; details: in vivo, 24 h; outline: as §1
# [31] = tested on: Rattus norvegicus; assay: Distribution of radioactivity in lung tissue of rats at 2 mins after an intravenous injection; Value expressed as mean % injected dose, Range- 1.17-1.42; format: ADME, organism-based; details: in vivo; outline: as §1
# [32] = tested on: Rattus norvegicus; assay: Distribution of radioactivity in lung tissue of rats at 2 hr after an intravenous injection; Value expressed as mean % injected dose, Range- 0.47-0.58; format: ADME, organism-based; details: in vivo; outline: as §1
# [33] = tested on: Rattus norvegicus; assay: Distribution of radioactivity in blood of rats at 30 mins after an intravenous injection; Value expressed as mean % injected dose, Range = 0.68-1.03; format: ADME, organism-based; details: in vivo, 0.5 h; outline: as §1
# [34] = tested on: Rattus norvegicus; assay: Distribution of radioactivity in blood of rats at 4 hr after an intravenous injection; Value expressed as mean % injected dose, Range- 0.45-0.48; format: ADME, organism-based; details: in vivo; outline: as §1
# [35] = tested on: Rattus norvegicus; assay: Distribution of radioactivity in blood of rats at 5 mins after an intravenous injection; Value expressed as mean % injected dose, Range-0.81-1; format: ADME, organism-based; details: in vivo; outline: as §1
# [36] = tested on: Rattus norvegicus; assay: Distribution of radioactivity in brain tissue of rats at 1 day after an intravenous injection; Value expressed as mean % injected dose, Range- 0.007-0.008; format: ADME, organism-based; details: in vivo, 24 h; outline: as §1
# [37] = tested on: Rattus norvegicus; assay: Distribution of radioactivity in brain tissue of rats at 1 hr after an intravenous injection; Value expressed as mean % injected dose, Range- 0.18-0.22; format: ADME, organism-based; details: in vivo; outline: as §1
# [38] = tested on: Rattus norvegicus; assay: Distribution of radioactivity in brain tissue of rats at 2 mins after an intravenous injection; Value expressed as mean % injected dose, Range- 0.77-0.97; format: ADME, organism-based; details: in vivo; outline: as §1
# [39] = tested on: Rattus norvegicus; assay: Distribution of radioactivity in brain tissue of rats at 2 hr after an intravenous injection; Value expressed as mean % injected dose, Range- 0.08-0.13; format: ADME, organism-based; details: in vivo; outline: as §1
# [40] = tested on: Rattus norvegicus; assay: Distribution of radioactivity in brain tissue of rats at 30 mins after an intravenous injection; Value expressed as mean % injected dose, Range- 0.25-0.37; format: ADME, organism-based; details: in vivo, 0.5 h; outline: as §1
# [41] = tested on: Rattus norvegicus; assay: Distribution of radioactivity in brain tissue of rats at 4 hr after an intravenous injection; Value expressed as mean % injected dose, Range- 0.03-0.04; format: ADME, organism-based; details: in vivo; outline: as §1
# [42] = tested on: Rattus norvegicus; assay: Distribution of radioactivity in brain tissue of rats at 5 mins after an intravenous injection; Value expressed as mean % injected dose, Range- 0.74-0.94; format: ADME, organism-based; details: in vivo; outline: as §1
# [43] = tested on: Rattus norvegicus; assay: Distribution of radioactivity in heart tissue of rats at 1 day after an intravenous injection; Value expressed as mean % injected dose, Range- 0.02-0.02; format: ADME, organism-based; details: in vivo, 24 h; outline: as §1
# [44] = tested on: Rattus norvegicus; assay: Distribution of radioactivity in heart tissue of rats at 1 hr after an intravenous injection; Value expressed as mean % injected dose, Range- 0.5-0.63; format: ADME, organism-based; details: in vivo; outline: as §1
# [45] = tested on: Rattus norvegicus; assay: Distribution of radioactivity in heart tissue of rats at 2 mins after an intravenous injection; Value expressed as mean % injected dose, Range- 1.35-1.55; format: ADME, organism-based; details: in vivo; outline: as §1
# [46] = tested on: Rattus norvegicus; assay: Distribution of radioactivity in heart tissue of rats at 2 hr after an intravenous injection; Value expressed as mean % injected dose, Range- 0.24-0.38; format: ADME, organism-based; details: in vivo; outline: as §1
# [47] = tested on: Rattus norvegicus; assay: Distribution of radioactivity in heart tissue of rats at 30 mins after an intravenous injection; Value expressed as mean % injected dose, Range- 0.55-0.82; format: ADME, organism-based; details: in vivo, 0.5 h; outline: as §1
# [48] = tested on: Rattus norvegicus; assay: Distribution of radioactivity in lung tissue of rats at 1 hr after an intravenous injection; Value expressed as mean % injected dose, Range- 0.66-0.77; format: ADME, organism-based; details: in vivo; outline: as §1
smiles,measurement,setting,value
CCC1(CCC/C=C/I)C(=O)NC(=O)NC1=O,Activity,[1],0.03
same,Activity,[2],0.97
same,Activity,[3],1
same,Activity,[4],0.76
same,Activity,[5],0.79
same,Activity,[6],0.29
same,Activity,[7],1.08
same,Activity,[8],434
same,Activity,[9],7.64
same,Activity,[10],130
same,Activity,[11],26.16
same,Activity,[12],178
same,Ratio,[13],0.26
same,Ratio,[14],0.2
same,Ratio,[15],0.14
same,Ratio,[16],0.83
same,Ratio,[17],0.36
same,Ratio,[18],0.07
same,Ratio,[19],0.91
same,Activity,[20],6.84
same,Activity,[21],0.18
same,Activity,[22],1.23
same,Activity,[23],0.02
same,Activity,[24],0.82
same,Activity,[25],3.19
same,Activity,[26],0.5
same,Activity,[27],1.21
same,Activity,[28],0.21
same,Activity,[29],2.69
same,Activity,[30],0.02
same,Activity,[31],1.31
same,Activity,[32],0.52
same,Activity,[33],0.92
same,Activity,[34],0.46
same,Activity,[35],0.9
same,Activity,[36],0.007
same,Activity,[37],0.19
same,Activity,[38],0.83
same,Activity,[39],0.1
same,Activity,[40],0.33
same,Activity,[41],0.03
same,Activity,[42],0.82
same,Activity,[43],0.02
same,Activity,[44],0.56
same,Activity,[45],1.49
same,Activity,[46],0.33
same,Activity,[47],0.71
same,Activity,[48],0.72
